Measured values from ChEMBL document CHEMBL1629571, “High prevalence of plasmid-mediated quinolone resistance determinants qnr, aac(6')-Ib-cr, and qepA among ceftiofur-resistant Enterobacteriaceae isolates from companion and food-producing animals” (2009).
In brackets after ≈: the same amount, converted by molar mass.

Key:
Klebsiella pneumoniae [1] = test: Antimicrobial activity against Klebsiella pneumoniae D10 expressing aac(6')-Ib-cr, qnrB4, CTX-M-1G and DHA-1 genes by agar dilution method; type: functional
Citrobacter freundii [2] = test: Antimicrobial activity against Citrobacter freundii D26 expressing qnrB6 and CTX-M-9G genes by agar dilution method; type: functional
In short: (§1)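 Agar dilution MICs per CLSI guidelines, with E. coli ATCC 25922 as the quality-control strain. Isolates were ceftiofur-resistant (MIC ≥ 8 μg/ml) Enterobacteriaceae from diseased companion or food-producing animals in Guangdong, China. They were identified biochemically and with Biolog Microlog, and PMQR and β-lactamase genes were typed by PCR and sequencing.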

Escherichia coli [3] = test: Antimicrobial activity against Escherichia coli Du19 expressing qnrB6 and CTX-M-9G genes by agar dilution method; type: functional; in short: as §1
Escherichia coli [4] = test: Antimicrobial activity against Escherichia coli PA11 expressing aac(6')-Ib-cr, qnrS1 and qepA genes by agar dilution method; type: functional; in short: as §1
Escherichia coli [5] = test: Antimicrobial activity against Escherichia coli J53 by agar dilution method; type: functional
Escherichia coli [6] = test: Antimicrobial activity against Escherichia coli J53 transformed with pHND1 carrying DHA-1 gene by agar dilution method; type: functional
In short: (§2)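 Transconjugants came from liquid mating of qnr-positive donors into E. coli J53Azi^r. They were selected on tryptic soy agar with sodium azide (100 μg/ml) plus sulfamethoxazole (300 μg/ml) or ampicillin (100 μg/ml). MICs were determined by CLSI agar dilution, with E. coli ATCC 25922 as the quality control strain.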

Escherichia coli [7] = test: Antimicrobial activity against Escherichia coli J53 transformed with pHND2 carrying qnrB6 and CTX-M-9G genes by agar dilution method
Escherichia coli [8] = test: Antimicrobial activity against Escherichia coli J53 transformed with pHND3 carrying qnrB6 gene by agar dilution method; type: functional; in short: as §2
Escherichia coli [9] = test: Antimicrobial activity against Escherichia coli J53 transformed with pHNDU1 carrying qnrB6 gene by agar dilution method; type: functional; in short: as §2
Escherichia coli [10] = test: Antimicrobial activity against Escherichia coli J53 transformed with pHNPA1 carrying qnrB6 gene by agar dilution method
Klebsiella pneumoniae [11] = test: Antimicrobial activity against Klebsiella pneumoniae D24 expressing qnrB6 and CTX-M-9G genes by agar dilution method
Klebsiella pneumoniae [12] = test: Antimicrobial activity against Klebsiella pneumoniae C1 expressing aac(6')-Ib-cr gene by agar dilution method
Klebsiella pneumoniae [13] = test: Antimicrobial activity against Klebsiella pneumoniae C7 expressing aac(6')-Ib-cr gene by agar dilution method
Escherichia coli [14] = test: Antimicrobial activity against Escherichia coli D71 expressing qepA, CTX-M-1G and CTX-M-9G genes by agar dilution method
Escherichia coli [15] = test: Antimicrobial activity against Escherichia coli P498 expressing qnrS1 gene by agar dilution method
Escherichia coli [16] = test: Antimicrobial activity against Escherichia coli Chi197 expressing aac(6')-Ib-cr and CTX-M-9G genes by agar dilution method
Escherichia coli [17] = test: Antimicrobial activity against Escherichia coli PA09 expressing aac(6')-Ib-cr gene by agar dilution method
Escherichia coli [18] = test: Antimicrobial activity against Escherichia coli PA14 expressing aac(6')-Ib-cr and qepA genes by agar dilution method
Klebsiella pneumoniae [19] = test: Antimicrobial activity against Klebsiella pneumoniae D24 expressing aac(6')-Ib-cr and CTX-M-9G genes by Etest
Citrobacter freundii [20] = test: Antimicrobial activity against Citrobacter freundii D26 expressing qnrB6 and CTX-M-9G genes by Etest; type: functional
Escherichia coli [21] = test: Antimicrobial activity against Escherichia coli PA11 expressing aac(6')-Ib-cr, qnrS1 and qepA genes by Etest; type: functional
Klebsiella pneumoniae [22] = test: Antimicrobial activity against Klebsiella pneumoniae D10 expressing aac(6')-Ib-cr, qnrB4, CTX-M-1G and DHA-1 genes by Etest; type: functional
Escherichia coli [23] = test: Antimicrobial activity against Escherichia coli J53 transformed with pHND1 carrying DHA-1 gene by Etest; type: functional
Escherichia coli [24] = test: Antimicrobial activity against Escherichia coli J53 transformed with pHND2 carrying qnrB6 and CTX-M-9G genes by Etest; type: functional
Escherichia coli [25] = test: Antimicrobial activity against Escherichia coli Du19 expressing qnrB6 and CTX-M-9G genes by Etest; type: functional
Escherichia coli [26] = test: Antimicrobial activity against Escherichia coli J53 transformed with pHNDU1 carrying qnrB6 gene by Etest; type: functional

Compound | MIC (Klebsiella pneumoniae [1]) | MIC (Citrobacter freundii [2]) | MIC (Escherichia coli [3]) | MIC (Escherichia coli [4]) | MIC (Escherichia coli [5]) | MIC (Escherichia coli [6]) | MIC (Escherichia coli [7]) | MIC (Escherichia coli [8]) | MIC (Escherichia coli [9]) | MIC (Escherichia coli [10]) | MIC (Klebsiella pneumoniae [11]) | also measured
NCC[C@H](O)C(=O)N[C@@H]1C[C@H](N)[C@@H](O[C@H]2O[C@H](CN)[C@@H](O)[C@H](O)[C@H]2O)[C@H](O)[C@H]1O[C@H]1O[C@H](CO)[C@@H](O)[C@H](N)[C@H]1O [AMIKACIN] | > 128 µg/mL | > 128 µg/mL | > 128 µg/mL | > 256 µg/mL | 0.5 µg/mL (≈ 0.854 µM) | > 128 µg/mL | 0.5 µg/mL (≈ 0.854 µM) | 1 µg/mL (≈ 1.71 µM) | > 128 µg/mL | 0.25 µg/mL (≈ 0.427 µM) | 2 µg/mL (≈ 3.42 µM) | 
CC1(C)S[C@@H]2[C@H](NC(=O)[C@H](N)c3ccccc3)C(=O)N2[C@H]1C(=O)O [AMPICILLIN] | > 128 µg/mL | > 128 µg/mL | > 128 µg/mL | > 256 µg/mL |  | > 128 µg/mL | > 128 µg/mL | > 128 µg/mL | 64 µg/mL (≈ 183 µM) | > 256 µg/mL | > 128 µg/mL | 
CO/N=C(\C(=O)N[C@@H]1C(=O)N2C(C(=O)O)=C(COC(C)=O)CS[C@H]12)c1csc(N)n1 [CEFOTAXIME] | 128 µg/mL (≈ 281 µM) | 64 µg/mL (≈ 141 µM) | 128 µg/mL (≈ 281 µM) | 16 µg/mL (≈ 35.1 µM) | 0.06 µg/mL (≈ 0.132 µM) | 0.125 µg/mL (≈ 0.274 µM) | 32 µg/mL (≈ 70.3 µM) | 0.06 µg/mL (≈ 0.132 µM) | 1 µg/mL (≈ 2.2 µM) | 0.5 µg/mL (≈ 1.1 µM) | 64 µg/mL (≈ 141 µM) | 
CO/N=C(\C(=O)N[C@@H]1C(=O)N2C(C(=O)[O-])=C(C[n+]3cccc4c3CCCC4)CS[C@H]12)c1csc(N)n1 [CEFQUINOME] | 64 µg/mL (≈ 121 µM) | 64 µg/mL (≈ 121 µM) | 32 µg/mL (≈ 60.5 µM) | 64 µg/mL (≈ 121 µM) | 0.06 µg/mL (≈ 0.114 µM) | 0.06 µg/mL (≈ 0.114 µM) | 8 µg/mL (≈ 15.1 µM) | 0.06 µg/mL (≈ 0.114 µM) | 0.25 µg/mL (≈ 0.473 µM) | 0.25 µg/mL (≈ 0.473 µM) | 64 µg/mL (≈ 121 µM) | 
CC(C)(O/N=C(\C(=O)N[C@@H]1C(=O)N2C(C(=O)[O-])=C(C[n+]3ccccc3)CS[C@H]12)c1csc(N)n1)C(=O)O [CEFTAZIDIME] | 128 µg/mL (≈ 234 µM) | 1 µg/mL (≈ 1.83 µM) | 16 µg/mL (≈ 29.3 µM) | 32 µg/mL (≈ 58.5 µM) | 0.125 µg/mL (≈ 0.229 µM) | 0.25 µg/mL (≈ 0.457 µM) | 1 µg/mL (≈ 1.83 µM) | 0.125 µg/mL (≈ 0.229 µM) | 0.5 µg/mL (≈ 0.915 µM) | 1 µg/mL (≈ 1.83 µM) | 2 µg/mL (≈ 3.66 µM) | 
CO/N=C(\C(=O)N[C@@H]1C(=O)N2C(C(=O)O)=C(CSC(=O)c3ccco3)CS[C@H]12)c1csc(N)n1 [CEFTIOFUR] | 128 µg/mL (≈ 244 µM) | 128 µg/mL (≈ 244 µM) | 128 µg/mL (≈ 244 µM) | > 128 µg/mL | 0.25 µg/mL (≈ 0.477 µM) | 0.5 µg/mL (≈ 0.955 µM) | 64 µg/mL (≈ 122 µM) | 0.25 µg/mL (≈ 0.477 µM) | 0.25 µg/mL (≈ 0.477 µM) | 0.5 µg/mL (≈ 0.955 µM) | > 128 µg/mL | 
O=C(N[C@H](CO)[C@H](O)c1ccc([N+](=O)[O-])cc1)C(Cl)Cl [CHLORAMPHENICOL] | > 128 µg/mL | 64 µg/mL (≈ 198 µM) | > 128 µg/mL | > 256 µg/mL | 8 µg/mL (≈ 24.8 µM) | > 128 µg/mL | > 128 µg/mL | 8 µg/mL (≈ 24.8 µM) | > 128 µg/mL |  | > 128 µg/mL | 
O=C(O)c1cn(C2CC2)c2cc(N3CCNCC3)c(F)cc2c1=O [CIPROFLOXACIN] |  | 4 µg/mL (≈ 12.1 µM) | 64 µg/mL (≈ 193 µM) | > 128 µg/mL |  |  |  |  |  |  | 2 µg/mL (≈ 6.04 µM) | MIC (Klebsiella pneumoniae [12]): 8 µg/mL (≈ 24.1 µM); MIC (Klebsiella pneumoniae [13]): 8 µg/mL (≈ 24.1 µM); MIC (Escherichia coli [14]): 64 µg/mL (≈ 193 µM); MIC (Escherichia coli [15]): 64 µg/mL (≈ 193 µM); MIC (Escherichia coli [16]): 64 µg/mL (≈ 193 µM); MIC (Escherichia coli [17]): 64 µg/mL (≈ 193 µM); MIC (Escherichia coli [18]): > 128 µg/mL; MIC (Klebsiella pneumoniae [19]): 2 µg/mL (≈ 6.04 µM); MIC (Citrobacter freundii [20]): 4 µg/mL (≈ 12.1 µM); MIC (Escherichia coli [21]): > 128 µg/mL
C[C@H]1COc2c(N3CCN(C)CC3)c(F)cc3c(=O)c(C(=O)O)cn1c23.C[C@H]1COc2c(N3CCN(C)CC3)c(F)cc3c(=O)c(C(=O)O)cn1c23.O [LEVOFLOXACIN] |  |  |  |  |  |  |  |  |  |  |  | MIC (Klebsiella pneumoniae [22]): 16 µg/mL; MIC (Escherichia coli [23]): 0.25 µg/mL; MIC (Escherichia coli [24]): 0.25 µg/mL; MIC (Citrobacter freundii [20]): 2 µg/mL; MIC (Escherichia coli [25]): 16 µg/mL; MIC (Escherichia coli [26]): 2 µg/mL; MIC (Escherichia coli [21]): 128 µg/mL
CCn1cc(C(=O)O)c(=O)c2ccc(C)nc21 [NALIDIXIC ACID] | > 128 µg/mL | 128 µg/mL (≈ 551 µM) | > 128 µg/mL | > 128 µg/mL | 4 µg/mL (≈ 17.2 µM) | 16 µg/mL (≈ 68.9 µM) | 16 µg/mL (≈ 68.9 µM) | 4 µg/mL (≈ 17.2 µM) | 64 µg/mL (≈ 276 µM) | 32 µg/mL (≈ 138 µM) | 64 µg/mL (≈ 276 µM) | 
Cc1cc(NS(=O)(=O)c2ccc(N)cc2)no1 [SULFAMETHOXAZOLE] | > 256 µg/mL | > 256 µg/mL | > 256 µg/mL | > 256 µg/mL | 16 µg/mL (≈ 63.2 µM) | > 256 µg/mL | > 256 µg/mL | 4 µg/mL (≈ 15.8 µM) | 128 µg/mL (≈ 505 µM) | > 256 µg/mL | > 256 µg/mL | 
COc1cc(Cc2cnc(N)nc2N)cc(OC)c1OC [TRIMETHOPRIM] | > 256 µg/mL | > 256 µg/mL | > 256 µg/mL | > 256 µg/mL | 0.25 µg/mL (≈ 0.861 µM) | > 256 µg/mL | > 256 µg/mL | > 256 µg/mL | 0.5 µg/mL (≈ 1.72 µM) | > 256 µg/mL | > 256 µg/mL | 
GENTAMICIN | > 128 µg/mL | > 128 µg/mL | > 128 µg/mL | > 256 µg/mL | 0.125 µg/mL | > 128 µg/mL |  | 16 µg/mL | > 128 µg/mL |  |  | 
